Assay results as given in ChEMBL document CHEMBL3108729, “Design, synthesis and anticonvulsant evaluation of N-(benzo[d]thiazol-2-ylcarbamoyl)-2-methyl-4-oxoquinazoline-3(4H)-carbothioamide derivatives: a hybrid pharmacophore approach” (Eur J Med Chem, 2013).
Calls of active or inactive are those of the source. The rule behind the calls is not given here.

How the values were obtained:
Mus musculus [1] = experiment: Anticonvulsant activity in albino mouse assessed as protection against maximal electroshock-induced seizures at 300 mg/kg, ip measured after 0.5 hrs; type: functional, organism-based; parameters: dose 300 mg/kg
Mus musculus [2] = experiment: Anticonvulsant activity in albino mouse assessed as protection against maximal electroshock-induced seizures at 300 mg/kg, ip measured after 4 hrs; type: functional, organism-based; parameters: dose 300 mg/kg
Mus musculus [3] = experiment: Neurotoxicity in albino mouse at 300 mg/kg, ip after 0.5 hrs by rotorod test; type: toxicity, organism-based; parameters: dose 300 mg/kg, route intraperitoneal; conditions: in vivo
Method in brief: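 Swiss mice (25–30 g), four per dose, got 30, 100 or 300 mg/kg i.p. and were checked on the rotorod at 0.5 and 4 h. Motor impairment meant failure to keep equilibrium on the rod for 1 min. The value is the minimum dose at which half or more of the mice were impaired.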

Mus musculus [4] = experiment: Neurotoxicity in ip dosed albino mouse after 4 hrs by rotorod test; type: toxicity, organism-based; conditions: in vivo
Method in brief: (§1)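 Swiss mice, four per dose, received 30, 100 or 300 mg/kg i.p. and were placed on a rotorod at 0.5 and 4 h. Neurotoxicity meant failure to keep balance for 1 min. The value reported is the minimum dose affecting half or more of the mice.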

Mus musculus [5] = experiment: Anticonvulsant activity in ip dosed albino mouse assessed as protection against maximal electroshock-induced seizures after 0.5 hrs; type: functional; conditions: read-out: MED
[6] = Neurotoxicity in po dosed albino rat after 1 hr; type: toxicity, organism-based; conditions: in vivo
Mus musculus [7] = experiment: Neurotoxicity in ip dosed albino mouse after 0.5 hrs by rotorod test; type: toxicity, organism-based; conditions: in vivo; method in brief: as §1
Mus musculus [8] = experiment: Anticonvulsant activity in ip dosed albino mouse assessed as protection against maximal electroshock-induced seizures after 4 hrs; type: functional; conditions: read-out: MED
Rattus norvegicus [9] = experiment: Anticonvulsant activity in po dosed albino rat assessed as protection against maximal electroshock-induced seizures after 1 hr; type: functional
Rattus norvegicus [10] = experiment: Anticonvulsant activity in po dosed albino rat assessed as protection against pentylenetetrazole-induced seizure after 1 hr; type: functional
Mus musculus [11] = experiment: Neurotoxicity in albino mouse at 300 mg/kg, ip after 4 hrs by rotorod test; type: toxicity, organism-based; parameters: dose 300 mg/kg, route intraperitoneal; conditions: in vivo; method in brief: as §1
[12] = Neurotoxicity in po dosed albino mouse after 1 hr; type: toxicity, organism-based; conditions: in vivo
Rattus norvegicus [13] = experiment: Anticonvulsant activity in po dosed albino rat assessed as protection against pentylenetetrazole-induced seizure after 2 hrs; type: functional
Mus musculus [14] = experiment: Anticonvulsant activity in ip dosed albino mouse assessed as protection against 6 Hz electroshock-induced seizures after 1 hr; type: functional
Rattus norvegicus [15] = experiment: Anticonvulsant activity in po dosed albino rat assessed as protection against maximal electroshock-induced seizures after 2 hrs; type: functional
[16] = Protective index, ratio of TD50 for neurotoxicity to ED50 for protection against pentylenetetrazole-induced seizure in albino rat after 2 hrs; type: toxicity, organism-based; conditions: in vivo, read-out: Ratio TD50/ED50
Method in brief: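 Groups of eight rats were dosed orally at the previously estimated time of peak effect, at several doses, until at least three points fell within 10–90% protection or minimal neurotoxicity. ED50 and TD50 with 95% confidence limits came from regression of the plotted data. Protective index was calculated as TD50/ED50.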

[17] = Neurotoxicity in po dosed albino rat after 2 hrs; type: toxicity, organism-based; conditions: in vivo
Method in brief: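 Rats on oral fixed-dose testing (30 or 50 mg/kg) were scored for motor impairment in parallel with seizure testing, at five time points from one quarter hour to 4 h. The rotorod end point was failure to keep equilibrium for 1 min.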

Rattus norvegicus [18] = experiment: Anticonvulsant activity in Wistar rat assessed as inhibition of GABA-induced seizures measuring minimum GABA level per 100 mg whole brain required for 50 % inhibition at 30 mg/kg, po for 7 days (reference value: 51.5 +/- 2.60 ug/100 mg brain); type: functional
Method in brief: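 Adult Wistar rats in groups of six were dosed orally at 30 mg/kg for 7 days. Whole-brain GABA was then measured enzymatically in ethanol extracts as µg/100 mg tissue. Values are mean ± SEM of six rats versus control (Student's t test).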

Rattus norvegicus [19] = experiment: Anticonvulsant activity in Wistar rat assessed as inhibition of GABA-induced seizures measuring minimum GABA level per 100 mg whole brain required for 50 % inhibition at 30 mg/kg, ip as single dose measured after 2 hrs (reference value: 46.4 +/- 5.50 ug/100 mg brain); type: functional; conditions: route intraperitoneal
Rattus norvegicus [20] = experiment: Hepatotoxicity in albino rat assessed as change in SGOT level at 25 mg/kg, po for 14 days (reference value: 74.2+/-5.95 units/ml); type: toxicity, organism-based; parameters: dose 25 mg/kg, route oral; conditions: in vivo, 336 h
Rattus norvegicus [21] = experiment: Hepatotoxicity in albino rat assessed as change in SGPT level at 25 mg/kg, po for 14 days (reference value: 46.1+/-5.25 units/ml); type: toxicity, organism-based; parameters: dose 25 mg/kg, route oral; conditions: in vivo, 336 h
in vivo = conditions: albino, rat

Compound	Activity (Mus musculus [1])	Activity (Mus musculus [2])	minimal effective dose (Mus musculus [5]) [mg/kg]	MTC (Mus musculus [7]) [mg/kg]	Activity (Mus musculus [11])	further results
Cc1ccc2nc(NC(=O)NC(=S)n3c(C)nc4cc(F)ccc4c3=O)sc2c1	inactive	inactive				
Cc1nc2cc(Cl)ccc2c(=O)n1C(=S)NC(=O)Nc1nc2c(Cl)cccc2s1		inactive	300			Activity (Mus musculus [3]): Non-toxic; MTC (Mus musculus [4]): 300 mg/kg
Cc1nc2cc(Cl)ccc2c(=O)n1C(=S)NC(=O)Nc1nc2cc(Cl)ccc2s1		inactive	300			
NC(=O)N1c2ccccc2C=Cc2ccccc21 [CARBAMAZEPINE]			30	100		TD50 at 1 h [6]: 1530 µmol/kg; MTC (Mus musculus [4]): 300 mg/kg; minimal effective dose (Mus musculus [8]): 100 mg/kg; ED50 (Rattus norvegicus [9]): 15.1 µmol/kg; ED50 (Rattus norvegicus [10]): > 1060 µmol/kg
Cc1nc2ccccc2c(=O)n1C(=S)NC(=O)Nc1nc2cc(Cl)ccc2s1			100	100	Non-toxic	minimal effective dose (Mus musculus [8]): 300 mg/kg
Cc1ccc2nc(NC(=O)NC(=S)n3c(C)nc4ccccc4c3=O)sc2c1		inactive	300	300	Non-toxic	
Cc1nc2cc(F)ccc2c(=O)n1C(=S)NC(=O)Nc1nc2ccc(F)cc2s1	inactive	inactive				
Cc1nc2ccccc2c(=O)n1C(=S)NC(=O)Nc1nc2c(Cl)cccc2s1	inactive	inactive		300	Non-toxic	
Cc1nc2cc(Cl)ccc2c(=O)n1C(=S)NC(=O)Nc1nc2ccc(O)cc2s1	inactive	inactive				
CCC1(C)CC(=O)NC1=O (centres undefined) [ETHOSUXIMIDE]	inactive	inactive			Non-toxic	TD50 at 1 h [12]: 2410 µmol/kg; ED50 (Rattus norvegicus [13]): 1180 µmol/kg; ED50 (Mus musculus [14]): 1180 µmol/kg; ED50 (Rattus norvegicus [15]): > 3540 µmol/kg; selectivity ratio at 2 h [16]: > 3; Activity (Mus musculus [3]): Non-toxic; TD50 at 2 h [17]: > 3540 µmol/kg
Cc1nc2ccccc2c(=O)n1C(=S)NC(=O)Nc1nc2c(Br)cccc2s1	inactive	inactive				
COc1ccc2nc(NC(=O)NC(=S)n3c(C)nc4cc(Cl)ccc4c3=O)sc2c1	inactive	inactive				
Cc1nc2cc(Cl)ccc2c(=O)n1C(=S)NC(=O)Nc1nc2ccc(F)cc2s1			300			minimal effective dose (Mus musculus [8]): 300 mg/kg
Cc1nc2cc(F)ccc2c(=O)n1C(=S)NC(=O)Nc1nc2ccc(OC(F)(F)F)cc2s1	inactive			100		MTC (Mus musculus [4]): 300 mg/kg; minimal effective dose (Mus musculus [8]): 300 mg/kg
Cc1nc2ccccc2c(=O)n1C(=S)NC(=O)Nc1nc2ccc(Br)cc2s1			100	300	Non-toxic	minimal effective dose (Mus musculus [8]): 300 mg/kg
Cc1nc2cc(F)ccc2c(=O)n1C(=S)NC(=O)Nc1nc2ccc(O)cc2s1	inactive	inactive				

Compound	Activity (Mus musculus [1])	Activity (Mus musculus [2])	minimal effective dose (Mus musculus [5]) [mg/kg]	MTC (Mus musculus [7]) [mg/kg]	Activity (Mus musculus [11])	further results
CN1C(=O)CC(=O)N(c2ccccc2)c2cc(Cl)ccc21 [CLOBAZAM]						GABA level (Rattus norvegicus [18]): 110 µg/100 mg brain; Activity (Rattus norvegicus [19]): 101 µg
O=C1NC(=O)C(c2ccccc2)(c2ccccc2)N1 [PHENYTOIN]			30	100		Activity (Rattus norvegicus [20]): 84.1 U/ml; ED50 (Rattus norvegicus [13]): > 3540 µmol/kg; Activity (Rattus norvegicus [21]): 52.6 U/ml; ED50 (Rattus norvegicus [15]): 92 µmol/kg; selectivity ratio at 2 h (in vivo): > 22; MTC (Mus musculus [4]): 100 mg/kg; minimal effective dose (Mus musculus [8]): 30 mg/kg; TD50 at 2 h [17]: > 1980 µmol/kg
Cc1ccc2nc(NC(=O)NC(=S)n3c(C)nc4cc(Cl)ccc4c3=O)sc2c1	inactive	inactive				
Cc1nc2cc(Cl)ccc2c(=O)n1C(=S)NC(=O)Nc1nc2c(Br)cccc2s1	inactive	inactive				
Cc1nc2cc(Cl)ccc2c(=O)n1C(=S)NC(=O)Nc1nc2ccc(Br)cc2s1		inactive	100	300		MTC (Mus musculus [4]): 300 mg/kg
Cc1nc2cc(F)ccc2c(=O)n1C(=S)NC(=O)Nc1nc2ccc(Br)cc2s1		inactive	300	300	Non-toxic	
Cc1nc2cc(F)ccc2c(=O)n1C(=S)NC(=O)Nc1nc2ccc(Cl)cc2s1		inactive	300	100	Non-toxic	
Cc1nc2ccccc2c(=O)n1C(=S)NC(=O)Nc1nc2ccc(F)cc2s1			30	300	Non-toxic	minimal effective dose (Mus musculus [8]): 100 mg/kg
Cc1nc2ccccc2c(=O)n1C(=S)NC(=O)Nc1nc2ccc(O)cc2s1	inactive	inactive				
COc1ccc2nc(NC(=O)NC(=S)n3c(C)nc4ccccc4c3=O)sc2c1	inactive	inactive				
COc1ccc2nc(NC(=O)NC(=S)n3c(C)nc4cc(F)ccc4c3=O)sc2c1	inactive	inactive				
Cc1nc2cc(F)ccc2c(=O)n1C(=S)NC(=O)Nc1nc2c(Cl)cccc2s1		inactive	300	300	Non-toxic	
Cc1nc2cc(F)ccc2c(=O)n1C(=S)NC(=O)Nc1nc2cc(Cl)ccc2s1		inactive	300	100		MTC (Mus musculus [4]): 300 mg/kg
Cc1nc2cc(F)ccc2c(=O)n1C(=S)NC(=O)Nc1nc2c(Br)cccc2s1		inactive	300	300	Non-toxic	
Cc1nc2cc(Cl)ccc2c(=O)n1C(=S)NC(=O)Nc1nc2ccc(OC(F)(F)F)cc2s1			100	300	Non-toxic	minimal effective dose (Mus musculus [8]): 100 mg/kg
Cc1nc2cc(Cl)ccc2c(=O)n1C(=S)NC(=O)Nc1nc2ccc(Cl)cc2s1			100	300		minimal effective dose (Mus musculus [8]): 100 mg/kg
